Here are results for 2 compounds from ChEMBL document CHEMBL4033800, “Further Developments of the Phenyl-Pyrrolyl Pentane Series of Nonsteroidal Vitamin D Receptor Modulators as Anticancer Agents” (J Med Chem, 2018).

The source made the active and inactive calls. No cut-off for these calls is given here.

In general, IC50 refers to the concentration at which inhibition is half-maximal. Lower therefore signals inhibition by little substance. A word on the bioavailability: it is the share of a dose that reaches the circulation, judged against a reference dose that is usually intravenous. Read a high bioavailability as much systemic uptake. For orientation: clearance means a measure of how efficiently the substance is removed, as volume per time. What is called AUC is the area under the concentration-time curve, a measure of exposure. Read a high AUC as more exposure. As usually defined, the MRT is the average time that molecules of a dose stay in the body.

Data set [1] deals with MCF7. The data set is described as follows: Antitumor activity against human MCF7 cells xenografted in BALB/c nude mouse assessed as tumor growth inhibition at 10 mg/kg, ip administered every other day. The format is functional, organism-based. Summed up:
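MCF7 cells transplanted orthotopically into the breast of athymic nude mice. Dosing at 10 mg/kg i.p. in vehicle of polyoxyethylated castor oil/ethanol/saline 1:1:18, with vehicle and saline control groups. Body weight, tumor volume and serum calcium followed.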
Background: Xenograft models place foreign cells or tissue in a host animal.

Data set [2] in a line: Drug uptake in human MCF7 cells at 1 uM after 30 mins by HPLC analysis. To be noted: mcf7, 0.5 h. The format is ADME, cell-based. In a few lines: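 MCF7 cells were given 1 µM compound in medium with 10% FBS for 10 or 30 min. Cells and medium were extracted separately with chloroform/methanol (3:1, v/v) and analysed by HPLC. Mean ± SEM, n = 3.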
Data set [3] has as its system L02. The data set is described as follows: Antiproliferative activity against human L02 cells after 48 hrs by MTT assay. Format: cell-based. To be noted: L02, 48 h. (Formazan colour is commonly taken as a measure of viable cells.)
A short description of data set [4]: Oral bioavailability in Sprague-Dawley rat at 20 mg/kg measured up to 48 hrs after administration by HPLC analysis. To be noted: in vivo. The format is ADME, organism-based. In a few lines: (§1)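 Male Sprague-Dawley rats (180−220 g), 4 per group, dosed at 5 mg/kg i.v., 20 mg/kg i.p. or 20 mg/kg p.o. Parameters given as mean ± SD (n = 4).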
Data set [5] can be described thus: Clearance in Sprague-Dawley rat at 5 mg/kg, iv measured up to 48 hrs post administration by HPLC analysis. The format is ADME, organism-based. To be noted: in vivo. In a few lines: as §1
Data set [6] in a line: AUC in Sprague-Dawley rat at 20 mg/kg, po measured up to 48 hrs post administration by HPLC analysis. The format is ADME, organism-based. More on the design: time < 48 hr, dose 20 mg/kg, route oral. To be noted: in vivo. In a few lines: as §1
The test system of data set [7] is MCF7. In words: Antitumor activity against human MCF7 cells xenografted in BALB/c nude mouse assessed as reduction in tumor cell proliferation at 10 mg/kg, ip administered every other day by Ki-67 staining based microscopic analysis. The format is functional, organism-based. Summed up: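 MCF7 orthotopic tumors from nude mice given 10 mg/kg i.p. were sectioned and immunostained for Ki-67. Ki-67-positive area was scored as a percentage of total nuclear area per field (n=10 fields, 400×) and normalized to the calcitriol group.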

Data set [8] relates to MCF7. In words: Induction of apoptosis in human MCF7 cells assessed as viable cells at 1 uM after 24 hrs by Annexin V-FITC/propidium iodide-staining based flow cytometry (reference value: 98.2%). The format is functional. To be noted: MCF7, 24 h, read-out: Activity. A general note: In flow cytometry, cells or beads pass a laser one at a time.
Data set [9] is described as follows: MRT in Sprague-Dawley rat at 20 mg/kg, ip by HPLC analysis. The format is ADME, organism-based. To be noted: in vivo. Summed up: as §1
Data set [10] has as its system MCF7. In words: Induction of apoptosis in human MCF7 cells assessed as upregulation of Bax mRNA levels at 1 uM after 24 hrs by RT-qPCR analysis. The format is functional, cell-based.
Data set [11] deals with MCF7. In words: Induction of apoptosis in human MCF7 cells xenografted in BALB/c nude mouse at 10 mg/kg, ip administered every other day by TUNEL assay. The format is functional, organism-based. In a few lines:
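Apoptosis in MCF7 orthotopic tumor sections from nude mice given 10 mg/kg i.p. was scored by TUNEL staining.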

The subject of data set [12] is HepG2. In words: Antiproliferative activity against human HepG2 cells after 48 hrs by MTT assay. Format: functional, cell-based. To be noted: HepG2, 48 h.
The subject of data set [13] is Mus musculus. In words: Hypercalcemic effect in ICR mouse at 30 mg/kg/day, ip administered for 7 days measured on day 8 post-dose by MTB-based assay relative to control. Format: ADME, organism-based. To be noted: in vivo, 168 h. In a few lines: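 Mice were dosed i.p. over a 7-day period and serum calcium was then measured. Each dose level was compared with a vehicle-treated control group (saline cited as the comparator). Data are mean ± SEM, n = 6 per group. Significance versus vehicle was reported at p < 0.05, 0.01 and 0.001.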

The nature of data set [14]: Drug metabolism in human MCF7 cells at 1 uM after 24 hrs by HPLC analysis. Format: ADME, cell-based. To be noted: read-out: Drug metabolism. In a few lines: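 MCF7 cells were incubated 24 h with 1 µM compound, alongside a medium-only incubation without cells. Mixtures were extracted with chloroform/methanol (3:1, v/v) and quantified by HPLC. Mean ± SEM, n = 3.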

For `CCN(CC)CCCNC(=O)c1ccc(C(CC)(CC)c2ccc(OCCC(O)(CC)CC)c(C)c2)n1CC`, in data set [1], the TGI result is “Active”. Also, the Drug uptake entry in data set [2] is given as “Active”. For the same compound, the IC50 in data set [3] turned out to be 370 nM; in data set [12], 150 nM. Moreover, in data set [4], the bioavailability amounted to 21.3%. For the same compound, the clearance in data set [5] is 3.5 mL/min. This compound yielded an AUC at 48 h in data set [6] of 21500 ng·h/mL. For the same compound, the result in [7], in data set [10] and in data set [11] was Active. Further, the viability at 1 µM in [8] turned out to be 85.7%. For the same compound, the MRT in data set [9] was 9.3 h.
In the case of `CCn1c(C(=O)NCCCN2CCOCC2)ccc1C(CC)(CC)c1ccc(OCCC(O)(CC)CC)c(C)c1`, the TGI entry in data set [1] is “Active”. The Drug uptake in [2] is given as 38.2%. For the same compound, the IC50 in data set [3] amounted to 2860 nM; in [12] it was 1760 nM. The Activity entry in data set [13] is on record as “Toxic”. In data set [4], this compound yielded a bioavailability of 36.8%. In data set [5], this compound gave a clearance of 8.17 mL/min. The compound also returned an AUC at 48 h in [6] of 15300 ng·h/mL. The metabolised at 24 h, 1 µM in [14] was 6%. Also, the outcome in data set [7], in data set [10] and in [11] was Active. The viability at 1 µM in data set [8] turned out to be 87.3%. Besides, in data set [9], the MRT amounted to 17.6 h.
